This is an account of results in article PMC2982901 (Cancer chemotherapy and pharmacology, 2010).

Values joined by “and” are separate entries in the source; they are usually repeats but may differ in a detail not shown here. Equal values may be shown once. Read-outs that look alike come from different tables or passages of the source.

Usually IC50 stands for the concentration that inhibits the measured activity by half. The term IC90 denotes the concentration at which the effect reaches the 90% level.

The test system of data set [1] is Panc-1 xenografts. Conditions: Panc-1 xenograft; for Median T–C: two tumor volume doublings.
For data set [2], the system named is NCI-H460 xenografts. As to conditions: NCI-H460 xenograft, i.p. 5/2/5 schedule vs irinotecan i.v. Q4D×3.
For data set [3], the system named is HT29 xenografts. Conditions: HT29 xenograft, i.p. 5/2/5 schedule vs irinotecan i.v. Q4D×3.
The test system of data set [4] is SF-295 xenografts. Conditions: SF-295 xenograft, i.p. 5/2/5 schedule vs irinotecan i.v. Q4D×3.
In data set [5] the test system is Panc-1 cells. The data set can be described thus: Growth inhibition assay, Panc-1 cells. Format: cell-based, human. As to conditions: for IC50 vs. BACPT: ratio of IC50 to that of BACPT; for IC90 vs. BACPT: ratio of IC90 to that of BACPT.
For data set [6], the system named is NGP neuroblastoma cell line. The data set can be described thus: Growth inhibition assay, NGP neuroblastoma cells. The data set is classed as cell-based, human.
In data set [7] the test system is Panc-1 cells. Nature of the data set: Drug interaction assay with gemcitabine in Panc-1 cells. As to conditions: for Dose reduction index: gemcitabine followed 24 h by BACPT, Panc-1. The data set is classed as cell-based, human. In short, it runs like this: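 Panc-1 cells were grown in DMEM with 10% FBS and seeded at 3,000 cells/well. Gemcitabine was given first, then the test compound 24 h later. Exposure was 3 days, followed by 2 days in drug-free medium. Survival was read by ATP assay, with seven dose levels per curve in triplicate. Interaction was analysed by the Chou combination-index method as a function of fraction affected (fa = 0.5 is the IC50).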

Data set [8] concerns IMR-32 histocultures. The data set can be described thus: Histoculture assay, IMR-32. The data set is classed as cell-based, human. Conditions: hypoxic (1.5% O2) and acidic (pH 6.8), results not shown.
Data set [9] has as its system MCF-7 cells. Conditions: MCF-7 cells cultured at pH 6.8 vs. 7.4; cited from earlier work.
Data set [10] has as its system SK-N-MC neuroblastoma cell line. The data set can be described thus: Growth inhibition assay, SK-N-MC neuroblastoma cells. Format: cell-based, human.
Data set [11] concerns IMR-32 neuroblastoma cell line. The data set can be described thus: Growth inhibition assay, IMR-32 neuroblastoma cells. The data set is classed as cell-based, human.
Data set [12] concerns SK-N-BE(2c) neuroblastoma cell line. The data set can be described thus: Growth inhibition assay, SK-N-BE. Format: cell-based, human.
Setting [13] is: 8.0 mg/kg i.p., 5/2/5 schedule, 8 mg/kg.
The mark [14] stands for this setting: read-out: IC50 (nM) pH 6.8, pH 6.8.
Setting [15] is: read-out: IC50 (nM) pH 7.4, pH 7.4.
The mark [16] stands for this setting: 60 mg/kg i.v., Q4D×3 schedule, 60 mg/kg.

“7-butyl-10-amino-camptothecin-(20S) β-alanine-lysine [BACPTDP]”: the “Median survival” value in [1] (4.5 mg/kg i.p., 5/2/5 schedule) is 27.4 ± 2.0 days; in data set [1] (setting [13]), 67 days and 66.7 ± 7.8 days. In addition, in data set [1] (4.5 mg/kg i.p., 5/2/5 schedule), the TFS is reported as 0. Besides, the “Median T–C” value was found to be 10.9 days in [1] (4.5 mg/kg i.p., 5/2/5 schedule) and 60.0 days in data set [1] (8.0 mg/kg i.p., 5/2/5 schedule). The “TFS (tumor-free animals at 95 days)” value in data set [1] (setting [13]) is 2/6 and 2. In addition, the “antitumor activity relative to irinotecan” value in data set [2], in data set [3] and in [4] was “comparable to irinotecan” in each case.

`Nc1ncn([C@@H]2O[C@H](CO)[C@@H](O)[C@H]2O)c(=O)n1` [5-Azacytidine]: half-maximal inhibition in [5] (Homo sapiens, PANC-1) (IC50) was put at 68800 nM. In [5] (Panc-1 cells), the “IC90 (nM)” value is “not achieved” and the “IC50 vs. BACPT” value was 16,916.

In [5] (Homo sapiens, PANC-1), `O=c1[nH]cc(F)c(=O)[nH]1` [5-Flurouracil] returned an IC50 of 9180 nM and an IC90 of 97600 nM. Besides, in [5] (Panc-1 cells), the “IC50 vs. BACPT” value is 2,257 and the “IC90 vs. BACPT” value is 1,136.

On to `CCCCc1c2c(nc3ccc(N)cc13)-c1cc3c(c(=O)n1C2)COC(=O)C3(O)CC` (stereo not drawn) [BACPT, 7-Butyl-10-amino-camptothecin], for which the “Fold increase at acidic pH” value in data set [6] (pH 6.8 vs 7.4) worked out at 49; in data set [10] (pH 6.8 vs 7.4), 8; in data set [11] (IMR-32, pH 6.8 vs 7.4) it was 12; in data set [12] (pH 6.8 vs 7.4), 5. Besides, the IC50 was 26 nM in data set [6] (setting [14]); 1290 nM in [6] (setting [15]); 4 nM in data set [5] (Panc-1 cells); 200 nM in data set [8]; 0.001 nM in [10] (setting [15]); 127 nM in data set [11] (read-out: IC50 (nM) pH 6.8, IMR-32, pH 6.8). Moreover, the IC50 in data set [11] (read-out: IC50 (nM) pH 7.4, IMR-32, pH 7.4) is 1390 nM; in data set [12] (setting [14]) it was 0.019 nM; in data set [12] (setting [15]) it was 0.099 nM. For the same compound, the Dose reduction index in [7] (Fraction affected 0.2) was found to be 2.0; in data set [7] (Fraction affected 0.3), 5.3; in data set [7] (Fraction affected 0.4) it was 11.0; in data set [7] (Fraction affected 0.6), 38.0; in [7] (Fraction affected 0.7), 69.1; in data set [7] (Fraction affected 0.8), 133.8. In data set [7] (Panc-1, molar ratio 100:1 gemcitabine:BACPT, median effect analysis), the “interaction in combination with gemcitabine (combination index)” value is listed as “additive (CI = 1) to synergistic (CI < 1)”. Moreover, in data set [5] (Panc-1 cells), the IC90 amounted to 86 nM. Besides, the “IC50 vs. BACPT” value in data set [5] (Panc-1 cells) is reported as 1. In addition, the “IC90 vs. BACPT” value in data set [5] (Panc-1 cells) came out at 1. Further, in data set [9], the “increase in potency at acidic pH” value is listed as approximately 15 fold.

As for `CCc1c2c(nc3ccc(OC(=O)N4CCC(N5CCCCC5)CC4)cc13)-c1cc3c(c(=O)n1C2)COC(=O)[C@]3(O)CC` [CPT-11, irinotecan], in [1] (40 mg/kg i.v., Q4D×3 schedule), the “Maximum body weight loss (%)” value is given as 2%, the “Median survival” value was 35.0 ± 9.3 days and the TFS is given as 0. Further, in [1] (60 mg/kg i.v., Q4D×3 schedule), the “Maximum body weight loss (%)” value was 6% and the TFS stood at 0. In [1] (setting [16]), the “Median survival” value was determined as 31.4 ± 1.5 days and the TFS result is given as “no tumor-free animals”.

In data set [5] (Homo sapiens, PANC-1), `Cc1nc(Nc2ncc(C(=O)Nc3c(C)cccc3Cl)s2)cc(N2CCN(CCO)CC2)n1` [Dasatinib] came in with an IC50 of 6890 nM and a 90% effect concentration (IC90) of 13200 nM. Further, in [5] (Panc-1 cells), the “IC50 vs. BACPT” value is 1,693 and the “IC90 vs. BACPT” value was 154.

In [5] (Homo sapiens, PANC-1), `Nc1ncn([C@H]2C[C@H](O)[C@@H](CO)O2)c(=O)n1` [Decitabine] registered an IC50 of 69000 nM. In [5] (Panc-1 cells), the “IC90 (nM)” value is “not achieved” and the “IC50 vs. BACPT” value was 16,963.

Turning to `C#Cc1cccc(Nc2ncnc3cc(OCCOC)c(OCCOC)cc23)c1` [Erlotinib], the “IC50 (nM)” value in data set [5] (Panc-1 cells) is “inactive”.

Consider `COc1cc([C@@H]2c3cc4c(cc3[C@@H](O[C@@H]3O[C@@H]5CO[C@@H](C)O[C@H]5[C@H](O)[C@H]3O)[C@H]3COC(=O)[C@H]23)OCO4)cc(OC)c1O` [Etoposide], for which, in data set [5] (Homo sapiens, PANC-1), the IC50 was 651 nM and the 90% effect level (IC90) was put at 8750 nM. In [5] (Panc-1 cells), the “IC50 vs. BACPT” value came to 160 and the “IC90 vs. BACPT” value is 102.

Consider `Nc1ccn([C@@H]2O[C@H](CO)[C@@H](O)C2(F)F)c(=O)n1` [Gemcitabine], for which the Dose reduction index in data set [7] (Fraction affected 0.2) is given as 1.0; in [7] (Fraction affected 0.3) it was 1.6; in data set [7] (Fraction affected 0.4) it was 2.3; in data set [7] (Fraction affected 0.5 (IC50)) it was 3.1; in [7] (Fraction affected 0.6), 3.9; in data set [7] (Fraction affected 0.7), 4.8. In addition, the Dose reduction index in data set [7] (Fraction affected 0.8) is recorded as 5.8. In addition, the IC50 in [5] (Homo sapiens, PANC-1) was determined as 23 nM. In [5] (Homo sapiens, PANC-1), this compound came in with an IC90 of 117 nM. The “IC50 vs. BACPT” value in data set [5] (Panc-1 cells) is 6. Further, the “IC90 vs. BACPT” value in data set [5] (Panc-1 cells) came out at 1.

On to `CCc1c2c(nc3ccc(O)cc13)-c1cc3c(c(=O)n1C2)COC(=O)[C@]3(O)CC` [SN-38], for which, in [8], the 50% inhibitory concentration (IC50) stood at 10000 nM.

For `Cn1nnc2c(C(N)=O)ncn2c1=O` [Temozolomide], in data set [5] (Panc-1 cells), the “IC50 (nM)” value is “inactive”.

As to `CCC1=C[C@@H]2CN(C1)Cc1c([nH]c3ccccc13)[C@@](C(=O)OC)(c1cc3c(cc1OC)N(C)[C@H]1[C@@](O)(C(=O)OC)[C@H](OC(C)=O)[C@]4(CC)C=CCN5CC[C@]31[C@@H]54)C2` [Vinorelbine], in data set [5] (Homo sapiens, PANC-1), 103 nM corresponded to half-maximal inhibition (IC50). In addition, in data set [5] (Panc-1 cells), the “IC90 (nM)” value is “not achieved” and the “IC50 vs. BACPT” value is 25.
